# Measurements from ChEMBL document CHEMBL4387700, “A novel, potent, and orally bioavailable thiazole HCV NS5A inhibitor for the treatment of hepatitis C virus” (Eur J Med Chem, 2019).
# Test: Cytotoxicity against human HuH7 cells assessed as reduction in cell viability by MTS assay
# Type: cell-based, Huh-7
# Procedure, shortened: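 Viability of Huh-7 cells was read by MTS assay.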
row,Compound,CC50
1,O=C(N[C@H](C(=O)N1CCC[C@H]1c1ncc(-c2ccc(-c3ccc(-c4cnc([C@@H]5CCCN5C(=O)[C@H](NC(=O)C5CCCC5)c5ccccc5)s4)cc3)cc2)s1)c1ccccc1)C1CCCC1,> 50 µM
2,O=C(N[C@H](C(=O)N1CCC[C@H]1c1ncc(-c2ccc(-c3ccc(-c4cnc([C@@H]5CCCN5C(=O)[C@H](NC(=O)c5ccoc5)c5ccccc5)s4)cc3)cc2)s1)c1ccccc1)c1ccoc1,> 50 µM
3,O=C(N[C@H](C(=O)N1CCC[C@H]1c1ncc(-c2ccc(-c3ccc(-c4cnc([C@@H]5CCCN5C(=O)[C@H](NC(=O)c5ccccn5)c5ccccc5)s4)cc3)cc2)s1)c1ccccc1)c1ccccn1,> 50 µM
4,C[C@@H](NC(=O)C1CC1)C(=O)N1CCC[C@H]1c1ncc(-c2ccc(-c3ccc(-c4cnc([C@@H]5CCCN5C(=O)[C@@H](C)NC(=O)C5CC5)s4)cc3)cc2)s1,> 50 µM
5,COC(=O)N[C@H](C(=O)N1CCC[C@H]1c1ncc(-c2ccc(-c3ccc(-c4cnc([C@@H]5CCCN5C(=O)[C@@H](NC(=O)OC)C(C)(C)C)s4)cc3)cc2)s1)C(C)(C)C,> 50 µM
6,CN(C)CCC(=O)N[C@H](C(=O)N1CCC[C@H]1c1ncc(-c2ccc(-c3ccc(-c4cnc([C@@H]5CCCN5C(=O)[C@H](NC(=O)CCN(C)C)c5ccccc5)s4)cc3)cc2)s1)c1ccccc1,> 50 µM
7,CC(C)(C)[C@@H](NC(=O)C1CC1)C(=O)N1CCC[C@H]1c1ncc(-c2ccc(-c3ccc(-c4cnc([C@@H]5CCCN5C(=O)[C@H](NC(=O)C5CC5)C(C)(C)C)s4)cc3)cc2)s1,> 50 µM
8,CCN(CC)CCC(=O)N[C@@H](C(=O)N1CCC[C@H]1c1ncc(-c2ccc(-c3ccc(-c4cnc([C@@H]5CCCN5C(=O)[C@H](NC(=O)CCN(CC)CC)c5ccccc5)s4)cc3)cc2)s1)c1ccccc1,> 50 µM
9,O=C(CCN1CCCC1)N[C@@H](C(=O)N1CCC[C@H]1c1ncc(-c2ccc(-c3ccc(-c4cnc([C@@H]5CCCN5C(=O)[C@H](NC(=O)CCN5CCCC5)c5ccccc5)s4)cc3)cc2)s1)c1ccccc1,> 50 µM
10,CS(=O)(=O)N[C@H](C(=O)N1CCC[C@H]1c1ncc(-c2ccc(-c3ccc(-c4cnc([C@@H]5CCCN5C(=O)[C@H](NS(C)(=O)=O)c5ccccc5)s4)cc3)cc2)s1)c1ccccc1,> 50 µM
11,O=C(CCn1cccc1)N[C@@H](C(=O)N1CCC[C@H]1c1ncc(-c2ccc(-c3ccc(-c4cnc([C@@H]5CCCN5C(=O)[C@H](NC(=O)CCn5cccc5)c5ccccc5)s4)cc3)cc2)s1)c1ccccc1,> 50 µM
12,CC(=O)N[C@@H](C(=O)N1CCC[C@H]1c1ncc(-c2ccc(-c3ccc(-c4cnc([C@@H]5CCCN5C(=O)[C@H](NC(C)=O)c5ccccc5)s4)cc3)cc2)s1)c1ccccc1,> 50 µM
13,O=C(N[C@H](C(=O)N1CCC[C@H]1c1ncc(-c2ccc(-c3ccc(-c4cnc([C@@H]5CCCN5C(=O)[C@H](NC(=O)C5CCCCC5)c5ccccc5)s4)cc3)cc2)s1)c1ccccc1)C1CCCCC1,> 50 µM
14,O=C(N[C@H](C(=O)N1CCC[C@H]1c1ncc(-c2ccc(-c3ccc(-c4cnc([C@@H]5CCCN5C(=O)[C@H](NC(=O)c5cccs5)c5ccccc5)s4)cc3)cc2)s1)c1ccccc1)c1cccs1,> 50 µM
15,O=C(N[C@@H](C(=O)N1CCC[C@H]1c1ncc(-c2ccc(-c3ccc(-c4cnc([C@@H]5CCCN5C(=O)[C@H](NC(=O)c5ccsc5)c5ccccc5)s4)cc3)cc2)s1)c1ccccc1)c1ccsc1,> 50 µM
16,O=C(CCN1CCOCC1)N[C@@H](C(=O)N1CCC[C@H]1c1ncc(-c2ccc(-c3ccc(-c4cnc([C@@H]5CCCN5C(=O)[C@H](NC(=O)CCN5CCOCC5)c5ccccc5)s4)cc3)cc2)s1)c1ccccc1,> 50 µM
17,O=C(N[C@@H](C(=O)N1CCC[C@H]1c1ncc(-c2ccc(-c3ccc(-c4cnc([C@@H]5CCCN5C(=O)[C@H](NC(=O)C5CCCCC5)c5ccccc5)s4)cc3)cc2)s1)c1ccccc1)C1CCCCC1,> 50 µM

row,Compound,CC50
1,CCCC(=O)N[C@H](C(=O)N1CCC[C@H]1c1ncc(-c2ccc(-c3ccc(-c4cnc([C@@H]5CCCN5C(=O)[C@H](NC(=O)CCC)c5ccccc5)s4)cc3)cc2)s1)c1ccccc1,> 50 µM
2,O=C(CCN1CCCCC1)N[C@H](C(=O)N1CCC[C@H]1c1ncc(-c2ccc(-c3ccc(-c4cnc([C@@H]5CCCN5C(=O)[C@H](NC(=O)CCN5CCCCC5)c5ccccc5)s4)cc3)cc2)s1)c1ccccc1,> 50 µM
3,O=C(N[C@@H](C(=O)N1CCC[C@H]1c1ncc(-c2ccc(-c3ccc(-c4cnc([C@@H]5CCCN5C(=O)[C@H](NC(=O)c5ccccn5)c5ccccc5)s4)cc3)cc2)s1)c1ccccc1)c1ccccn1,> 50 µM
4,COC(=O)N[C@H](C(=O)N1CCC[C@H]1c1ncc(-c2ccc(-c3ccc(-c4cnc([C@@H]5CCCN5C(=O)[C@@H](NC(=O)OC)C(C)C)s4)cc3)cc2)s1)C(C)C,> 50 µM
5,CCCC[C@H](NC(=O)OC)C(=O)N1CCC[C@H]1c1ncc(-c2ccc(-c3ccc(-c4cnc([C@@H]5CCCN5C(=O)[C@H](CCCC)NC(=O)OC)s4)cc3)cc2)s1,> 50 µM
6,CC(C)[C@@H](NC(=O)C1CC1)C(=O)N1CCC[C@H]1c1ncc(-c2ccc(-c3ccc(-c4cnc([C@@H]5CCCN5C(=O)[C@H](NC(=O)C5CC5)C(C)C)s4)cc3)cc2)s1,> 50 µM
7,CC(C)(C)C(=O)N[C@H](C(=O)N1CCC[C@H]1c1ncc(-c2ccc(-c3ccc(-c4cnc([C@@H]5CCCN5C(=O)[C@H](NC(=O)C(C)(C)C)c5ccccc5)s4)cc3)cc2)s1)c1ccccc1,> 50 µM
8,O=C(CCN1CCOCC1)N[C@H](C(=O)N1CCC[C@H]1c1ncc(-c2ccc(-c3ccc(-c4cnc([C@@H]5CCCN5C(=O)[C@H](NC(=O)CCN5CCOCC5)c5ccccc5)s4)cc3)cc2)s1)c1ccccc1,> 50 µM
9,CCC[C@@H](NC(=O)C1CC1)C(=O)N1CCC[C@H]1c1ncc(-c2ccc(-c3ccc(-c4cnc([C@@H]5CCCN5C(=O)[C@@H](CCC)NC(=O)C5CC5)s4)cc3)cc2)s1,> 50 µM
10,O=C(N[C@@H](C(=O)N1CCC[C@H]1c1ncc(-c2ccc(-c3ccc(-c4cnc([C@@H]5CCCN5C(=O)[C@H](NC(=O)c5ccncc5)c5ccccc5)s4)cc3)cc2)s1)c1ccccc1)c1ccncc1,> 50 µM
11,CN1CCN(CCC(=O)N[C@@H](C(=O)N2CCC[C@H]2c2ncc(-c3ccc(-c4ccc(-c5cnc([C@@H]6CCCN6C(=O)[C@H](NC(=O)CCN6CCN(C)CC6)c6ccccc6)s5)cc4)cc3)s2)c2ccccc2)CC1,> 50 µM
12,COC(=O)N[C@H](C(=O)N1CCC[C@H]1c1ncc(-c2ccc(-c3ccc(-c4cnc([C@@H]5CCCN5C(=O)[C@@H](NC(=O)OC)c5ccccc5)s4)cc3)cc2)s1)c1ccccc1,> 50 µM
13,CN(C)CCC(=O)N[C@@H](C(=O)N1CCC[C@H]1c1ncc(-c2ccc(-c3ccc(-c4cnc([C@@H]5CCCN5C(=O)[C@H](NC(=O)CCN(C)C)c5ccccc5)s4)cc3)cc2)s1)c1ccccc1,> 50 µM
14,COC(=O)N[C@@H](CC(C)C)C(=O)N1CCC[C@H]1c1ncc(-c2ccc(-c3ccc(-c4cnc([C@@H]5CCCN5C(=O)[C@H](CC(C)C)NC(=O)OC)s4)cc3)cc2)s1,> 50 µM
15,CCOC(=O)N[C@H](C(=O)N1CCC[C@H]1c1ncc(-c2ccc(-c3ccc(-c4cnc([C@@H]5CCCN5C(=O)[C@@H](NC(=O)OCC)C(C)C)s4)cc3)cc2)s1)C(C)C,> 50 µM
16,COC(=O)N[C@@H](C(=O)N1CCC[C@H]1c1ncc(-c2ccc(-c3ccc(-c4cnc([C@@H]5CCCN5C(=O)[C@H](NC(=O)OC)c5ccccc5)s4)cc3)cc2)s1)c1ccccc1,> 50 µM
17,O=C(N[C@H](C(=O)N1CCC[C@H]1c1ncc(-c2ccc(-c3ccc(-c4cnc([C@@H]5CCCN5C(=O)[C@H](NC(=O)N5CCOCC5)c5ccccc5)s4)cc3)cc2)s1)c1ccccc1)N1CCOCC1,> 50 µM
